Rows were chosen to be rich in hits. Some 1.2% of all compounds tested hit in one or more screens of this group.
procasp7 counter – procaspase-7 activators, primary screen, counter-screen for procaspase-3 activator project, biochemical, absorbance, HTS, human; Caspase-7 (Homo sapiens), P55210; recombinant procaspase-7, Ac-DEVD-pNA absorbance 405 nm; D23A/D198A/D206A triple mutant, cannot self-cleave; scale: DMSO 0, 5 µM enzyme 100; activation, % at 8.5 µM; actives 0.093% (n = 330,000); AID 463210, 2010;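 active = percent activation above the screen-wide mean plus 3 SD, cut at about 25% in these data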
Target sequence (P55210 whole entry D23A/D198A/D206A): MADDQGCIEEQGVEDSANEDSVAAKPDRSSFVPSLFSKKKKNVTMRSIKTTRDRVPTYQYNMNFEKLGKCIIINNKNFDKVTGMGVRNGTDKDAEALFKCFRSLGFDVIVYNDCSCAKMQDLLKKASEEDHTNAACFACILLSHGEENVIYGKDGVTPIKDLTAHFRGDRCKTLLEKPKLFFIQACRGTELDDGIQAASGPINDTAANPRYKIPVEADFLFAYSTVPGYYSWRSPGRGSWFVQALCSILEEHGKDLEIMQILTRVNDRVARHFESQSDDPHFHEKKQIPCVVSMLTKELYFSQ
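Assay system: Uncleavable procaspase-7 mutant enzyme | Input: 2 µM procaspase-7 mutant as dispensed | Timing: 1 h compound preincubation, 2 h substrate cleavage, 25 °C | Repeats: One well per compound | Control set: DMSO wells as 0%, DMSO with 5 µM added PC-7 as 100% | Technique: Epi-absorbance of released pNA at 405 nm, two timepoints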
IDE inh – human IDE inhibitors in live cells, primary screen, fluorescence polarization, HEK cells, FAbetaB substrate; Insulin-degrading enzyme (Homo sapiens), P14735; FAbetaB cleavage; inhibition, % at 5.59 µM; actives 0.41% (n = 320,000); AID 434962, 2010;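 active = percent inhibition above the average of all tested compounds plus 3 SD, set per screening campaign, cut at about 16% in these data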;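 also: IDE supplied by intact live HEK cells; FP after avidin binding of uncleaved biotin substrate so inhibition keeps polarization high; 0% = DMSO wells and 100% = 60 µM reference IDE inhibitor Ii1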
TPT1 inh – Candida albicans TPT1 enzyme inhibitors, primary screen, biochemical, fluorescence polarization; actives 0.81% (n = 300,000); recombinant caTPT1, FP RNA substrate dephosphorylation; tRNA 2'-phosphotransferase TPT1 (Candida albicans SC5314); inhibition, % at 5 µM;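 active = inhibition above the mean of all tested compounds plus 3 SD, set per screening campaign, cut at about 24% in these data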;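 also: plate controls were DMSO alone for no effect and ferristatin control at 100 nM for full effect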
proCasp3 act – activators of human procaspase-3 D3A mutant, primary screen, biochemical, absorbance, PC-3 D3A mutant, single concentration | AID 463141, 2010 | actives 0.11% (n = 330,000) | recombinant procaspase-3 D3A, Ac-DEVD-pNA absorbance 405 nm | activation, % at 8.5 µM;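 active = activation above the mean of all tested compounds plus 3 SD, cut at about 21% in these data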;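 also: 0% = DMSO alone and 100% = DMSO wells spiked with extra 5 µM PC-3 D3A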
Target sequence (P42574 whole entry D9A/D28A/D175A): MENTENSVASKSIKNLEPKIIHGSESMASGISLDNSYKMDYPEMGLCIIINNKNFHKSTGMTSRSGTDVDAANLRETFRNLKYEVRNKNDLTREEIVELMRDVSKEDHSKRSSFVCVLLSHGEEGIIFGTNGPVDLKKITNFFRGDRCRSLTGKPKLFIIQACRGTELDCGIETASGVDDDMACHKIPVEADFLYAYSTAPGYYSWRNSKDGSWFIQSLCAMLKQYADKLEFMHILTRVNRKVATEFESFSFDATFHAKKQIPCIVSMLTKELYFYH
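assay system = Procaspase-3 D3A mutant | signal = absorbance at 405 nm, 0 and 120 min | times = 1 h preincubation plus 2 h reaction at 25 °C | repeats = single replicate | read-out = % activation between DMSO and enzyme-spiked controls | medium = Zinc-free HEPES saline buffer with Triton X-100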
IDE cell activ – human IDE activators in live cells, primary screen, fluorescence polarization, HEK cells, FAbeta-B substrate; FAbeta-B cleavage; 0% vehicle, 100% cell-free pure enzyme wells; activation, % at 5.96 µM; actives 0.073% (n = 340,000); AID 493087, 2011;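 active = activation above the mean of all tested compounds plus 3 SD, set per screening campaign, cut at about 17% in these data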
caTPT1 confirm – Candida albicans TPT1 inhibitors, confirmation, biochemical, fluorescence polarization, triplicate; shares compounds with TPT1 inh; recombinant caTPT1, RNase T1 coupled; inhibition, % at 5 µM; actives 74% (n = 2,400);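 active = inhibition above the primary screen limit, the mean inhibition of all tested compounds plus 3 SD, cut at about 25% in these data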
RNase T1 counter – RNase T1 inhibitors, counter-screen for TPT1 inhibitor project, biochemical, fluorescence polarization; inhibition, % at 5 µM; AID 2153, 2009; RNase T1 cleavage, 1536-well; actives 83% (n = 2,400); shares compounds with TPT1 inh;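 active = inhibition above the solvent-only control well mean plus 3 SD, limit set per screening run, cut at about 23% in these data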;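 also: plate controls were DMSO wells with enzyme for no effect and wells without RNase T1 for full effect; inhibitors block cleavage so intact labeled substrate keeps polarization high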
Starred values were filed as active, the others as inactive.

How did O=C(/C=C/c1ccc(-c2ccccc2)o1)c1ccccc1 do in these assays?
procasp7 counter: -19; IDE inh: 0; TPT1 inh: 13; proCasp3 act: -12; IDE cell activ: -4

What do the screens show for `O=C(O)c1ccc(-c2ccc(/C=c3/sc4nc5ccccc5n4c3=O)o2)cc1Cl`?
procasp7 counter: -2; IDE inh: 4; TPT1 inh: 49*; proCasp3 act: -5; IDE cell activ: -1; caTPT1 confirm: 120*; RNase T1 counter: 122*

How did CN(C(=O)COC(=O)c1ccc([N+](=O)[O-])cc1N)c1ccccc1 do in these assays?
procasp7 counter: -7; IDE inh: 4; TPT1 inh: 84*; proCasp3 act: 3; IDE cell activ: -5; caTPT1 confirm: 75*; RNase T1 counter: 82*

How did Cn1c(=O)c([N+](=O)[O-])c(-n2cnc3ccccc32)c2ccccc21 do in these assays?
procasp7 counter: 5; IDE inh: -1; TPT1 inh: -1; proCasp3 act: -5

How did CN(C)c1ccc(/C=C/c2nc3ccccc3c(=O)[nH]2)cc1 do in these assays?
procasp7 counter: -21; IDE inh: 13; TPT1 inh: 64*; proCasp3 act: 6; IDE cell activ: -12; caTPT1 confirm: 74*; RNase T1 counter: 83*

How did CSc1nsc(/C=C/Nc2ccc(C)cc2)c1C#N do in these assays?
procasp7 counter: -30; IDE inh: -2; TPT1 inh: 31*; proCasp3 act: -34; IDE cell activ: -2; caTPT1 confirm: 50*; RNase T1 counter: 59*

Results for COc1ccc(C)cc1NC(=O)CN1C(=O)COc2ccc(S(=O)(=O)N3CCC(C)CC3)cc21 ?
procasp7 counter: -4; IDE inh: -2; TPT1 inh: -3; proCasp3 act: -1; IDE cell activ: 4

How did N=c1oc2cc(O)ccc2cc1C(=O)Nc1ccccn1 do in these assays?
procasp7 counter: -32; IDE inh: 0; TPT1 inh: 29*; proCasp3 act: -29; caTPT1 confirm: -19; RNase T1 counter: -6

How did O=C(Nc1ccc(S(=O)(=O)Nc2ncccn2)cc1)C1CC(=O)N(c2ccc(Cl)cc2)C1 (stereo not drawn) do in these assays?
procasp7 counter: 17; IDE inh: -2; TPT1 inh: -2; proCasp3 act: 10; IDE cell activ: 1

How did Cc1cc(/C=C2\SC(N)=NC2=O)c(C)n1-c1ccc(F)cc1 do in these assays?
procasp7 counter: -14; IDE inh: -2; TPT1 inh: 20; proCasp3 act: -1; IDE cell activ: 5

What do the screens show for `Oc1[nH]c2ccccc2c1N=Nc1ccccc1F`?
procasp7 counter: 5; IDE inh: 6; TPT1 inh: 138*; proCasp3 act: 4; IDE cell activ: -18; caTPT1 confirm: 129*; RNase T1 counter: 130*

How did CC[C@H](C)/C=C(C)/C=C/C(=O)Cc1cc(O)c(C)c(O)c1C=O do in these assays?
procasp7 counter: -8; IDE inh: 4; TPT1 inh: 34*; proCasp3 act: 2; IDE cell activ: 2; caTPT1 confirm: 31*; RNase T1 counter: 41*

Results for C[C@H](CO)N1C[C@H](C)[C@@H](CN(C)S(=O)(=O)c2ccccc2)Oc2ccc(NC(=O)CCN3CCOCC3)cc2C1=O ?
procasp7 counter: -6; IDE inh: 5; proCasp3 act: -1; IDE cell activ: 0

What do the screens show for `N#C/C(=C/c1ccccc1)C(=O)NCc1ccccc1`?
procasp7 counter: 12; IDE inh: 2; TPT1 inh: -1; proCasp3 act: 15; IDE cell activ: 0

How did O=C(O)C1CCc2nc(NCc3ccccc3)nc(NCc3ccccc3)c2C1 (stereo not drawn) do in these assays?
IDE cell activ: -2

Results for Cc1ccc(/C=C2\Sc3ccccc3C2=O)s1 ?
procasp7 counter: 1; IDE inh: 2; TPT1 inh: 44*; proCasp3 act: -10; IDE cell activ: -6; caTPT1 confirm: 58*; RNase T1 counter: 70*

How did CNC(=O)c1c(NC(=O)c2ccc(S(=O)(=O)N3CCCc4ccccc43)cc2)sc2c1CCN(C)C2 do in these assays?
procasp7 counter: -19; IDE inh: 1; TPT1 inh: 103*; proCasp3 act: -12; IDE cell activ: -4; caTPT1 confirm: 79*; RNase T1 counter: 88*

Results for C[C@]12C=CC(=O)C=C1CC[C@@H]1C2=CC[C@]2(C)[C@@H](C(=O)CN3CCN(c4cc(N5CCCC5)nc(N5CCCC5)n4)CC3)CC[C@@H]12 ?
procasp7 counter: -5; IDE inh: -1; TPT1 inh: 31*; proCasp3 act: -1; IDE cell activ: 0; caTPT1 confirm: 29*; RNase T1 counter: 41*

How did N#Cc1c(N)n(CCNC(=O)c2ccc(Cl)cc2)c2nc3ccccc3nc12 do in these assays?
procasp7 counter: 16; IDE inh: 1; TPT1 inh: 27*; proCasp3 act: 17; IDE cell activ: 6; caTPT1 confirm: 24; RNase T1 counter: 30*

What do the screens show for `CCN(CC)CCCOc1ccc(Cl)c(Cl)c1`?
procasp7 counter: 5; IDE inh: 6; TPT1 inh: 134*; proCasp3 act: -1; IDE cell activ: 5; caTPT1 confirm: 9; RNase T1 counter: 15

Results for O=c1oc2ccccc2nc1/C=C(O)/C=C\c1ccccc1 ?
procasp7 counter: -19; IDE inh: 6; TPT1 inh: 27*; proCasp3 act: -3; IDE cell activ: 3; caTPT1 confirm: 17; RNase T1 counter: 28*

What do the screens show for `CCOC(=O)C1=C(C)N=c2s/c(=C/c3ccc(OCC(=O)O)c(OC)c3)c(=O)n2C1c1ccc(Cl)cc1` (stereo not drawn)?
procasp7 counter: -11; IDE inh: 11; TPT1 inh: 42*; proCasp3 act: 3; IDE cell activ: -4; caTPT1 confirm: 60*; RNase T1 counter: 72*

Results for OCCN(Cc1ccccc1)Cc1cccc(F)c1 ?
procasp7 counter: -8; IDE inh: 1; TPT1 inh: 0; proCasp3 act: -3; IDE cell activ: 2

What do the screens show for `Cc1ccccc1N1CCN(CC(=O)Nc2ccccc2C(=O)NC2CC2)CC1`?
procasp7 counter: 9; IDE inh: -3; proCasp3 act: 1; IDE cell activ: 2

Results for O=C(c1ccco1)c1coc2c1cc(O)c1ccccc12 ?
procasp7 counter: 6; IDE inh: -3; TPT1 inh: -2; proCasp3 act: -9; IDE cell activ: 2
